ChEMBL document CHEMBL2046313, “Discovery and evaluation of a non-Zn chelating, selective matrix metalloproteinase 13 (MMP-13) inhibitor for potential intra-articular treatment of osteoarthritis” (J Med Chem, 2012)

Columns and labels:
Collagenase 3 = Collagenase 3 (Homo sapiens, UniProt P45452); assay: Inhibition of human recombinant MMP13 using MCA-Pro-Cha-Gly-Nva-His-Ala-Dpa-NH2 as substrate preincubated for 10 mins measured by fluorescence analysis
How it was run: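 Catalytic domain of recombinant human MMP-13 was assayed with fluorogenic substrate in 50 mM Tris-HCl pH 7.5, 150 mM NaCl, 5 mM CaCl₂, 0.05% Brij-35. Enzyme was 1–10 nM and substrate 4–10 μM. It was preincubated 10 min with varying inhibitor concentrations, and IC50 came from at least duplicate runs.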

[1] = molecular target: Macrophage metalloelastase (Homo sapiens, UniProt P39900); assay: Inhibition of human recombinant MMP12 using MCA-Pro-Leu-Gly-Leu-Dpa-Ala-Arg-NH2.AcOH as substrate preincubated for 10 mins measured by fluorescence analysis
How it was run: (§1)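 Catalytic domains of recombinant human MMPs were assayed with fluorogenic OmniMMP substrate in 50 mM Tris-HCl pH 7.5, 150 mM NaCl, 5 mM CaCl₂, 0.05% Brij-35. Enzyme was 1–10 nM and substrate 4–10 μM, optimized per assay. Enzyme was preincubated 10 min with varying inhibitor concentrations, and IC50 was calculated from runs done at least in duplicate.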

Interstitial collagenase = molecular target: T1, Interstitial collagenase (Homo sapiens, UniProt P03956); assay: Inhibition of human recombinant MMP1 using MCA-Pro-Leu-Gly-Leu-Dpa-Ala-Arg-NH2.AcOH as substrate preincubated for 10 mins measured by fluorescence analysis; how it was run: as §1
T1 sequence (P03956 whole entry): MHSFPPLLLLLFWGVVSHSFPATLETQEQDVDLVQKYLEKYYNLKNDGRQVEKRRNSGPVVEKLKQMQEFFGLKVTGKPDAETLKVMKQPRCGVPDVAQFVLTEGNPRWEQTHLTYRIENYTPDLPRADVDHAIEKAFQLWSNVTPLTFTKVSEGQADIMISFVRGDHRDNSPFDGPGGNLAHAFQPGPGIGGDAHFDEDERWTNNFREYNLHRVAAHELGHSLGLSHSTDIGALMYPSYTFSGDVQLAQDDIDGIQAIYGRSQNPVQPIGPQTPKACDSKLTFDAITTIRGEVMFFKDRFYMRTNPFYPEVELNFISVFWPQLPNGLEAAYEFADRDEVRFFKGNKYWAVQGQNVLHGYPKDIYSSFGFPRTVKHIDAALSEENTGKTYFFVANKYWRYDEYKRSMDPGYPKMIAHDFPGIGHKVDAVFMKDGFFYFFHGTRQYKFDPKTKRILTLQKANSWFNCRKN

Plasma [2] = assay: Drug uptake in Sprague-Dawley rat plasma at 0.5 mg/joint measured after 8 weeks; assay type: ADME, cell-free; settings: other, 1344 h, BLD = below limit of detection
Plasma [3] = assay: Drug uptake in Sprague-Dawley rat plasma at 1 mg/kg, iv measured after 8 weeks; assay type: ADME, organism-based; set-up: dose 1 mg/kg, route intravenous; settings: in vivo, 1344 h, BLD = below limit of detection
Neutrophil collagenase = Neutrophil collagenase (Homo sapiens, UniProt P22894); assay: Inhibition of human recombinant MMP8 using MCA-Pro-Leu-Gly-Leu-Dpa-Ala-Arg-NH2.AcOH as substrate preincubated for 10 mins measured by fluorescence analysis; how it was run: as §1
[4] = Drug uptake in Sprague-Dawley rat synovial lavage at 0.5 mg/joint measured on day 56; assay type: ADME; settings: in vivo, other, BLD = below limit of detection
Plasma [5] = assay: Drug uptake in Sprague-Dawley rat plasma at 100 mg/kg, ip measured after 8 weeks; assay type: ADME, organism-based; set-up: dose 100 mg/kg, route intraperitoneal; settings: in vivo, 1344 h, BLD = below limit of detection
Plasma [6] = assay: Drug uptake in Sprague-Dawley rat plasma at 0.5 mg/kg, ia measured after 8 weeks; assay type: ADME, organism-based; set-up: dose 0.5 mg/kg; settings: in vivo, other, 1344 h, BLD = below limit of detection
[7] = molecular target: T2, A disintegrin and metalloproteinase with thrombospondin motifs 4 (Homo sapiens, UniProt O75173); assay: Inhibition of human recombinant aggrecanase 1 using aggrecan-IGD as substrate measured after 15 mins by ELISA
T2 sequence (O75173 whole entry): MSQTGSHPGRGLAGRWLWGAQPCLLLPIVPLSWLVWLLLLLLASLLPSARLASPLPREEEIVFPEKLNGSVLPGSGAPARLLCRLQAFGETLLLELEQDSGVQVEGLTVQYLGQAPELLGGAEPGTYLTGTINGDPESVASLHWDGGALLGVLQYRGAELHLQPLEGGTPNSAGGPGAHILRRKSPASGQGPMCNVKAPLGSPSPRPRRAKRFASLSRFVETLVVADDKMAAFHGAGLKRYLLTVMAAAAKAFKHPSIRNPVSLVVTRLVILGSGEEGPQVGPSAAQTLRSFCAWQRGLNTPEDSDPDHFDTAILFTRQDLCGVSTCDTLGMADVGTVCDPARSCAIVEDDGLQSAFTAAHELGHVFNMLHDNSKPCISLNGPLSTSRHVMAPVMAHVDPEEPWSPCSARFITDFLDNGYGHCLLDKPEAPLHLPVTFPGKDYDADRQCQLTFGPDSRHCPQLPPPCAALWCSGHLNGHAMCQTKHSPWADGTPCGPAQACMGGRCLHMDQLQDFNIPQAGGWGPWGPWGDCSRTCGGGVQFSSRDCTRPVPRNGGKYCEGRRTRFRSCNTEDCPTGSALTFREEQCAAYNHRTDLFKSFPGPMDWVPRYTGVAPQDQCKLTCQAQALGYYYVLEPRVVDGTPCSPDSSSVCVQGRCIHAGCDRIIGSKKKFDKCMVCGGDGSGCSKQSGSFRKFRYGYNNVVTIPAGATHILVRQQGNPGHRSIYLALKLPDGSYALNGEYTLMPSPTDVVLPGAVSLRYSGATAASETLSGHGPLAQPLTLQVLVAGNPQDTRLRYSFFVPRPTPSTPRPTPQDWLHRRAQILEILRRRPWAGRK
How it was run: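 Aggrecanase-1 was run in 50 mM Tris-HCl pH 7.5, 150 mM NaCl, 5 mM CaCl₂, 0.05% Brij-35, with 100 nM recombinant human aggrecan interglobular domain as substrate, for 15 min at 37 °C. The reaction was stopped with EDTA, and ARGSVIL neoepitopes were quantified by ELISA.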

[8] = molecular target: Matrix metalloproteinase-14 (Homo sapiens, UniProt P50281); assay: Inhibition of human recombinant MMP14 using MCA-Pro-Leu-Gly-Leu-Dpa-Ala-Arg-NH2.AcOH as substrate preincubated for 10 mins measured by fluorescence analysis; how it was run: as §1
Stromelysin-1 = Stromelysin-1 (Homo sapiens, UniProt P08254); assay: Inhibition of human recombinant MMP3 using MCAArg-Pro-Lys-Pro-Val-Glu-Nva-Trp-Arg-Lys(DNP)-NH2 as substrate preincubated for 10 mins measured by fluorescence analysis
How it was run: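 Catalytic domain of recombinant human MMP-3 was assayed with NFF-3 fluorogenic substrate in 50 mM MES pH 6.0, 10 mM CaCl₂, 0.05% Brij-35. Enzyme was 1–10 nM and substrate 4–10 μM. Enzyme was preincubated 10 min with varying inhibitor concentrations, and IC50 came from at least duplicate runs.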

[9] = Drug uptake in Sprague-Dawley rat cartilage at 0.5 mg/joint measured on day 56; assay type: ADME, tissue-based, Cartilage tissue; settings: read-out: Drug uptake
Rattus norvegicus = assay: Toxicity in Sprague-Dawley rat assessed as joint irritation at 0.5 mg/kg, ia measured after 48 hrs; assay type: organism-based; set-up: dose 0.5 mg/kg; settings: in vivo, other
Plasma [10] = assay: Drug uptake in Sprague-Dawley rat plasma at 100 mg/kg, po measured after 8 weeks; assay type: ADME, organism-based; set-up: dose 100 mg/kg, route oral; settings: in vivo, 1344 h, BLD = below limit of detection
Cartilage tissue = assay: Inhibition of collagen degradation in bovine articular cartilage assessed as inhibition of interlukein-1alpha/oncostatin M-induced C1,C2 release measured after 11 days by ELISA; assay type: functional, tissue-based; settings: Bos taurus
How it was run: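 Freshly isolated bovine articular cartilage pieces (~3 mm²) were stimulated with 5 ng/mL IL-1α plus 50 ng/mL OSM, with or without compound, for 11 days. Medium was refreshed twice weekly. Collagen degradation products in the conditioned medium were quantified by C1,2C ELISA.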

Chain of Macrophage metalloelastase (P39900 whole entry, the tested form may be a part): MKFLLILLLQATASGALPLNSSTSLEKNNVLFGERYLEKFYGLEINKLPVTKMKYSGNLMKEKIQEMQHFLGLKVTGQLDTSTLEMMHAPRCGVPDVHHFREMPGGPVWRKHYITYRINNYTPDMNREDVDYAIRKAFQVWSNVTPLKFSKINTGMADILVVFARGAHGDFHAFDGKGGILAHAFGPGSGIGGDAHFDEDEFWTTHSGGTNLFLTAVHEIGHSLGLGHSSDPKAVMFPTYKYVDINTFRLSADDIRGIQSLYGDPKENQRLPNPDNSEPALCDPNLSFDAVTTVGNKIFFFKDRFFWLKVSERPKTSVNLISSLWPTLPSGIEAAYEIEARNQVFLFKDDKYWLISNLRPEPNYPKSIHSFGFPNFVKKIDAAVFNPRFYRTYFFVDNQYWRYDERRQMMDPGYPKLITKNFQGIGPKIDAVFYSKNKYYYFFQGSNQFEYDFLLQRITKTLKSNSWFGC
Chain of Neutrophil collagenase (P22894 whole entry): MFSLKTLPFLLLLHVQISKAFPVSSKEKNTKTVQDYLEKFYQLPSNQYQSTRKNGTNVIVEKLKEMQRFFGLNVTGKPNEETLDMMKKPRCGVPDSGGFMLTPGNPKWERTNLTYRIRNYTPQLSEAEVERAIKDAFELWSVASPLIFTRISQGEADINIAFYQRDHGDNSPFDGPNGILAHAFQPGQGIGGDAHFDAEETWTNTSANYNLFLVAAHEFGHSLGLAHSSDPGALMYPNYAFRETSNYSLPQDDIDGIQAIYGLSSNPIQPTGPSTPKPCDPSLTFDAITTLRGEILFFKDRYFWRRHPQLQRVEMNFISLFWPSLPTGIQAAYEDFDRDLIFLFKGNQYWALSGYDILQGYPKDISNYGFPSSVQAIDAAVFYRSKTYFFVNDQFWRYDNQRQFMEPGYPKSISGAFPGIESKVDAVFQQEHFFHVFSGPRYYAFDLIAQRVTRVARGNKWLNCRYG
Chain of Stromelysin-1 (P08254 whole entry, the tested form may be a part): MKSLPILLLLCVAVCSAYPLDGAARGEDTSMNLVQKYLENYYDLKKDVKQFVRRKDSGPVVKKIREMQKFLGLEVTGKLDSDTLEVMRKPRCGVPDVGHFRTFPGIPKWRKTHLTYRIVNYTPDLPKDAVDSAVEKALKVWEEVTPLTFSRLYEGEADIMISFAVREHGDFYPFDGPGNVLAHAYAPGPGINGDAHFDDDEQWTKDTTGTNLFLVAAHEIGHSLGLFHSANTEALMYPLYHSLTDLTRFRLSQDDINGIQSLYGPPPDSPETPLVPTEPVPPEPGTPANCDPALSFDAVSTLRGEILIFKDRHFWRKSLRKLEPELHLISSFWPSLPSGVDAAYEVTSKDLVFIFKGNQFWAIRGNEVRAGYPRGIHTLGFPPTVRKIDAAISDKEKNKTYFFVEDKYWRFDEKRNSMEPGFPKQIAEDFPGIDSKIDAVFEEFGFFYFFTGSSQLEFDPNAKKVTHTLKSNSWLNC

Cc1c(C(=O)O)ccc2c1CC[C@@H]2NC(=O)c1cc(C(=O)NCc2ccc3c(c2)NC(=O)CO3)nc2ccnn12
IC50 (Collagenase 3): 0.03 nM
IC50 [1]: 655 nM
IC50 (Interstitial collagenase): > 20000 nM
Cp (Plasma [2]): BLD
Cp (Plasma [3]): BLD
IC50 (Neutrophil collagenase): 3200 nM
Drug uptake [4]: BLD
Cp (Plasma [5]): BLD
Cp (Plasma [6]): BLD
IC50 [7]: 2400 nM
IC50 [8]: > 20000 nM
IC50 (Stromelysin-1): 8200 nM
concentration at 56 days [9]: ≥ 2000 nM
Activity (Rattus norvegicus): Non-toxic
Cp (Plasma [10]): BLD
inhibition (Cartilage tissue): Dose-dependent effect
IC50 (Cartilage tissue; 264 h): 20 nM
